In ChEMBL document CHEMBL4257453, “Identification of karanjin isolated from the Indian beech tree as a potent CYP1 enzyme inhibitor with cellular efficacy via screening of a natural product repository” (Medchemcomm, 2018) one finds IC50, inhibition and Ratio IC50 data, which are given here for 2 molecules.

The IC50 is the point on the concentration scale where inhibition reaches its midpoint. The term inhibition denotes the share of the control response that was lost under treatment.

Where only a bound is given, the exact number is not on record here.

One series has as its target Cytochrome P450 3A4 (Homo sapiens, UniProt P08684). Description: Inhibition of human recombinant CYP3A4 expressed in HEK293 cells using dibenzylfluorescein substrate substrate preincubated for 30 mins followed by substrate addition and measured after 60 mins by fluorescence assay relative to control. The format is ADME, cell-based. In a few lines: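 HEK293 cells adapted to suspension and transiently transfected with pcDNA3.1 plasmids carrying the individual CYP; 100×10^3 cells per well in triplicate. Fluorogenic substrate is then added at 5 μM and fluorescence read for 60 min.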

The target of a further series is T1, CYP1A1 (Homo sapiens, UniProt P04798).
T1 sequence (P04798 whole entry): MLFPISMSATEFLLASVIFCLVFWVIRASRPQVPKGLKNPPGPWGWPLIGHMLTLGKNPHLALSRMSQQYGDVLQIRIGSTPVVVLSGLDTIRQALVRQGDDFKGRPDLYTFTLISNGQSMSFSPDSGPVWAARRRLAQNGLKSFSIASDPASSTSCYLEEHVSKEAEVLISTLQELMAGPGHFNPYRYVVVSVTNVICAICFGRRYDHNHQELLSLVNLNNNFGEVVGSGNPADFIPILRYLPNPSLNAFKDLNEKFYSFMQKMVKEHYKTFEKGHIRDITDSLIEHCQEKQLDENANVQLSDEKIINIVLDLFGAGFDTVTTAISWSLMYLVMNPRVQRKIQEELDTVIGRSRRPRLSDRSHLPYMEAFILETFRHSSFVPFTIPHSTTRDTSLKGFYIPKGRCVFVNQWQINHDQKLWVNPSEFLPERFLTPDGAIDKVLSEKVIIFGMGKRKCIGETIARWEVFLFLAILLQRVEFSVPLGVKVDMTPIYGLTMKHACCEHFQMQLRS
Description: Inhibition of recombinant human CYP1A1 expressed in baker's yeast-derived microsomes (Sacchrosomes) at 10 uM using 7-ethoxyresorufin substrate by EROD assay relative to control. The settings on record: probe 7-ethoxyresorufin. In outline:
(§1)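 Yeast microsomes carrying recombinant CYP (Sacchrosomes). Substrates per isoform are 7-ethoxyresorufin, 3-cyano-7-ethoxycoumarin, EOMCC or dibenzylfluorescein, read as endpoint fluorescence. Background from compound-only wells without enzyme is subtracted. Independent triplicate runs; α-naphthoflavone positive control.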

A further series addresses T2, CYP1A2 (Homo sapiens, UniProt P05177).
T2 sequence (P05177 whole entry): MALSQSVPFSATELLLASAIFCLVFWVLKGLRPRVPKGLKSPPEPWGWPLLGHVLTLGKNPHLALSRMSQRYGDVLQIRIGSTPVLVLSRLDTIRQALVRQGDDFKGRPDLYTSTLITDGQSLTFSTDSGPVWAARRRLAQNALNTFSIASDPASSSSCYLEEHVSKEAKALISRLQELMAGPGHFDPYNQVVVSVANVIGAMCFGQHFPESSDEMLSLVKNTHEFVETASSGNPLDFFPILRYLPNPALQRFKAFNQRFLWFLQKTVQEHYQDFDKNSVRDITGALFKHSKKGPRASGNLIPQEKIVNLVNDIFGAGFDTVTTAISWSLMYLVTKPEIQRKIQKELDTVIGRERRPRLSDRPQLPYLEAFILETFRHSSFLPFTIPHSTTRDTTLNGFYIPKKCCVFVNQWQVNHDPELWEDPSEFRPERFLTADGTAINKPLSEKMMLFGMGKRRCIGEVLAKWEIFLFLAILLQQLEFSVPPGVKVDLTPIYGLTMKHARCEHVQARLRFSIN
Description: Inhibition of recombinant human CYP1A2 expressed in baker's yeast-derived microsomes (Sacchrosomes) at 10 uM using 3-cyano-7-ethoxycoumarin substrate by EROD assay relative to control. The settings on record: probe 3-cyano-7-ethoxycoumarin. Type of series: ADME. In outline:
as §1

Another series has as its target CYP2D6 (Homo sapiens, UniProt P10635). Description: Inhibition of recombinant human CYP2D6 expressed in baker's yeast-derived microsomes (Sacchrosomes) at 10 uM using 7-ethoxy-methyloxy-3-cyanocoumarin substrate by EROD assay relative to control. Type of series: ADME. The note with it: probe 7-ethoxy-methyloxy-3-cyanocoumarin. In outline: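 Yeast microsomes carrying recombinant CYP (Sacchrosomes). […] Substrates per isoform are 7-ethoxyresorufin, 3-cyano-7-ethoxycoumarin, EOMCC or dibenzylfluorescein, read as endpoint fluorescence. Background from compound-only wells without enzyme is subtracted. Independent triplicate runs; α-naphthoflavone positive control.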

For a further series, the species on record is Homo sapiens. Description: Selectivity index, ratio of IC50 for inhibition of human recombinant CYP1B1 expressed in HEK293 cells by fluorescence assay to IC50 for inhibition of human recombinant CYP1A1 expressed in HEK293 cells by fluorescence assay. Type of series: cell-based. In outline: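 HEK293 suspension cells transiently transfected with pcDNA3.1/CYP1B1 or pcDNA3.1/CYP1A1, 100×10^3 cells per well in triplicate. Compound (1 nM to 30 μM) preincubated 30 min at 37 °C, 8% CO2. 7-Ethoxyresorufin then added at 5 μM, and resorufin fluorescence (EROD) read over 60 min. IC50 taken from concentration-response for each isoform; index = CYP1B1 IC50 / CYP1A1 IC50.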

Chain of CYP2D6 (P10635 whole entry, canonical isoform): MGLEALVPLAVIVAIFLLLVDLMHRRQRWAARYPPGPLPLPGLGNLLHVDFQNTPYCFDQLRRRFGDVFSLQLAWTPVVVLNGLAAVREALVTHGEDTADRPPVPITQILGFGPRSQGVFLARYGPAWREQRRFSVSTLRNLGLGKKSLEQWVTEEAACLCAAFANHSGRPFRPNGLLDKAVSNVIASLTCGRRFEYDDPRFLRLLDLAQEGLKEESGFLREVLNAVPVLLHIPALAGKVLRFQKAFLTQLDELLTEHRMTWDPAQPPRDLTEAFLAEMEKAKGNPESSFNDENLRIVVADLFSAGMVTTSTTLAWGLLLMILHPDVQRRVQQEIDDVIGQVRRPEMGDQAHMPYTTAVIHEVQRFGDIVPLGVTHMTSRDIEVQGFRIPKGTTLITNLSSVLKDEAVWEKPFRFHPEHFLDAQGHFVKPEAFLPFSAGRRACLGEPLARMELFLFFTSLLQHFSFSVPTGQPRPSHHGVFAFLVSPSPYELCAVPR
Chain of Cytochrome P450 3A4 (P08684 whole entry): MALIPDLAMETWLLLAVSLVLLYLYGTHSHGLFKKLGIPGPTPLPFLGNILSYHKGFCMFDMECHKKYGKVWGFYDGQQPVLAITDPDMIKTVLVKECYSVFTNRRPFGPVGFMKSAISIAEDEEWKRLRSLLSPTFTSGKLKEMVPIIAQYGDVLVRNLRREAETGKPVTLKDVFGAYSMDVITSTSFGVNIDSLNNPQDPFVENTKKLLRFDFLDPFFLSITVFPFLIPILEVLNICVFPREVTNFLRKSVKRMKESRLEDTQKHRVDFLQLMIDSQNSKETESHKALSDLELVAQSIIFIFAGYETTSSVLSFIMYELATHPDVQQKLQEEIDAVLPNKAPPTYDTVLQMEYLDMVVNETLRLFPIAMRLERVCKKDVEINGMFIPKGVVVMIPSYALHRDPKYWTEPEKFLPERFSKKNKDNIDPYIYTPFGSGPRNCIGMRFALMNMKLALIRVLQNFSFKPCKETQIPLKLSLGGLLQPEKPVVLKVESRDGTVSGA

Take `COc1c2ccoc2cc2oc(=O)ccc12` [BERGAPTEN]: on Cytochrome P450 3A4, the IC50 was > 10 µM. In addition, the inhibition at 10 µM at CYP1A1 came out at 68%; on CYP1A2 it was 73%; on CYP2D6 it was 9%. Besides, in the series filed under Homo sapiens, the Ratio IC50 is 192.

As to `COc1c2ccoc2c(OC)c2oc(=O)ccc12` [ISOPIMPINELLIN], the IC50 at Cytochrome P450 3A4 was > 10 µM. The inhibition at 10 µM at CYP1A1 was found to be 71%; at CYP1A2 it was 62%; on CYP2D6, 0%. Besides, in the series filed under Homo sapiens, the Ratio IC50 was found to be 319.
